For 25 compounds, inhibition and IC50 results are on record in ChEMBL document CHEMBL2311523, “Identification of novel chromenone derivatives as interleukin-5 inhibitors” (Eur J Med Chem, 2013).

The target of test [1] is T1, Interleukin-5 (Mus musculus) (UniProt P04401).
T1 sequence (whole entry): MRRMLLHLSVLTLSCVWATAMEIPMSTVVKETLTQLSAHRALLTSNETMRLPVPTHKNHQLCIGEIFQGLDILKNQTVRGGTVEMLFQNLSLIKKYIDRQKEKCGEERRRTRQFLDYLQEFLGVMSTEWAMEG
Kind of test: Inhibition of IL-5 in mouse pro-B Y16 cells at 30 uM after 48 hrs by WST1 assay. The test is classed as cell-based. Summed up:
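IL-5-dependent mouse pro-B Y16 cells were stimulated with 3 units/mL mIL-5 and incubated 48 h with or without compound. Cell metabolism was read by WST-1 tetrazolium reduction as an index of IL-5-driven proliferation.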

Test [2] is described as follows: Inhibition of IL-5 in mouse pro-B Y16 cells after 48 hrs by WST1 assay.

In test [1], `O=C(/C=C/c1coc2cccc(OCC3CCCCC3)c2c1=O)c1ccc(Cl)cc1` had an inhibition of 46.3%.
Same read-out and setting: the same measure for `Cc1ccc(C(O)/C=C/c2coc3cccc(OCC4CCCCC4)c3c2=O)cc1` (racemic): 93.2%.
Take `CC(C)COc1cccc2occ(/C=C/C(=O)c3ccc(O)cc3)c(=O)c12`: the inhibition in test [1] turned out to be 87.5%.
Regarding `O=C(/C=C/c1coc2cccc(OCC3CCCCC3)c2c1=O)c1ccc(F)cc1`, the inhibition in test [1] stood at 15.4%.
Same read-out and setting: the figure for `O=c1c(/C=C/C(O)c2ccc(F)cc2)coc2cccc(OCC3CCCCC3)c12` (racemic) is 93.2%; for `CC(C)COc1cccc2occ(/C=C/C(O)c3ccc(O)cc3)c(=O)c12` (racemic) it is 20.6%.
On the same count and under the same terms, the figure for `COc1ccc(C(O)/C=C/c2coc3cccc(OCC4CCCCC4)c3c2=O)cc1` (racemic) is 93.6%.
As to `O=c1c(-c2ccc(O)cc2)coc2cccc(OCC3CCCCC3)c12`, half-maximal inhibition in test [2] (IC50) required 5.8 µM.
`N#Cc1ccc(C(=O)/C=C/c2coc3cccc(OCC4CCCCC4)c3c2=O)cc1` came in with an inhibition in test [1] of 9.2%.
On the same count and under the same terms, the figure for `CC(C)(C)c1ccc(C(=O)/C=C/c2coc3cccc(OCC4CCCCC4)c3c2=O)cc1` is 99.2%.
The same measure, in the same setting: the same measure for `O=c1c(/C=C/C(O)c2ccc(O)cc2)coc2cccc(OCC3CCCCC3)c12` (racemic): 92.7%; for `O=c1c(/C=C/C(O)c2ccc(C(F)(F)F)cc2)coc2cccc(OCC3CCCCC3)c12` (racemic): 92.7%; for `O=c1c(/C=C/C(O)c2ccc([N+](=O)[O-])cc2)coc2cccc(OCC3CCCCC3)c12` (racemic): 93.8%.
`O=c1c(/C=C/C(O)c2ccc(Cl)cc2)coc2cccc(OCC3CCCCC3)c12` (racemic): the inhibition in test [1] came out at 93.5%.
On the same count and under the same terms, the same measure for `CC(C)(C)c1ccc(C(O)/C=C/c2coc3cccc(OCC4CCCCC4)c3c2=O)cc1` (racemic): 15.7%; for `O=C(/C=C/c1coc2cccc(OCC3CCCCC3)c2c1=O)c1ccc([N+](=O)[O-])cc1`: 11.8%.
The same measure, in the same setting: the same measure for `COc1cccc2occ(/C=C/C(O)c3ccc(O)cc3)c(=O)c12` (racemic): 21.3%; for `O=C(/C=C/c1coc2cccc(OCC3CCCCC3)c2c1=O)c1ccccc1`: 17.2%; for `COc1ccc(C(=O)/C=C/c2coc3cccc(OCC4CCCCC4)c3c2=O)cc1`: 9.3%.
On the same count and under the same terms, the figure for `Cc1ccc(C(=O)/C=C/c2coc3cccc(OCC4CCCCC4)c3c2=O)cc1` is 57.5%; for `O=c1c(/C=C/C(O)c2ccccc2)coc2cccc(OCC3CCCCC3)c12` (racemic) it is 93.9%.
In test [1], `COc1cccc2occ(/C=C/C(=O)c3ccc(O)cc3)c(=O)c12` had an inhibition of 32.3%.
In test [1], `O=C(/C=C/c1coc2cccc(OCC3CCCCC3)c2c1=O)c1ccc(C(F)(F)F)cc1` gave an inhibition of 42.7%.
In test [1], `O=C(/C=C/c1coc2cccc(OCC3CCCCC3)c2c1=O)c1ccc(O)cc1` gave an inhibition of 99%.
For the compound `N#Cc1ccc(C(O)/C=C/c2coc3cccc(OCC4CCCCC4)c3c2=O)cc1` (racemic), the inhibition in test [1] amounted to 94.4%.
